NPY-Y1 PAM-ag: NPY-Y1 receptor potentiators or agonists, primary screen, cell-based. activation, % at 3.6 µM. Neuropeptide Y receptor type 1 (Homo sapiens), P25929. NPY-Y1 expressing cells, potentiator/agonist activation. 220,000 compounds, 0.37% hits. AID 1304, 2008; in the data active means activation above about 33%, passing the limit was not always enough;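 further: cells stimulated with NPY at EC10 then isoproterenol at EC100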
S1P4 antagonist: S1P4 receptor antagonists, primary screen, cell-based; Sphingosine 1-phosphate receptor 4 (Homo sapiens), O95977; S1P4-expressing cells, antagonist mode, reporter read-out; inhibition, % at 4.98 µM; 220,000 compounds, 0.26% hits; AID 1510, 2009; in the data active means inhibition above about 29%
Target sequence (O95977 whole entry, looked up): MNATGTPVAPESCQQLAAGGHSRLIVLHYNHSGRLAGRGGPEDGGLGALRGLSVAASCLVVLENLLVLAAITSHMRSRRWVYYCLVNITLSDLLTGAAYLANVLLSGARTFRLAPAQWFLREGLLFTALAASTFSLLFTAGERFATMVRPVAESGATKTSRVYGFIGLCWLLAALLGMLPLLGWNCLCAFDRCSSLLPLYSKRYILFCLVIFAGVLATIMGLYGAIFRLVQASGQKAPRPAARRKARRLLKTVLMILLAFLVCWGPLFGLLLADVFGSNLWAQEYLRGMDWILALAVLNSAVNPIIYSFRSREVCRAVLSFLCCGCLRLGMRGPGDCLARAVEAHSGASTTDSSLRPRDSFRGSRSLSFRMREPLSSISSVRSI
NPY2 pot ag: NPY-Y2 potentiators or agonists, primary screen, cell-based; Neuropeptide Y receptor type 2 (Homo sapiens), P49146; cells expressing NPY-Y2, potentiator/agonist read-out; activation, % at 3.6 µM; 220,000 compounds, 0.45% hits; in the data active means activation above about 27%;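 further: cells stimulated with NPY near EC25 plus isoproterenol at EC100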
NPY Y2 blocker: NPY-Y2 receptor antagonists, primary screen, cell-based | 140,000 compounds, 0.99% hits | AID 793, 2007 | inhibition, % at 2.7 µM | NPY-Y2 expressing cells, antagonist mode; in the data active means inhibition above about 17%
NPY Y1 blocker: NPY-Y1 receptor antagonists, primary screen, cell-based | 200,000 compounds, 1% hits | Neuropeptide Y receptor type 1 (Homo sapiens), P25929 | inhibition, % at 3.6 µM | HEK293-CNG Y1 cells, membrane potential fluorescence; NPY at EC95, then isoproterenol;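 active means inhibition above the campaign mean inhibition of all tested compounds plus 3 SD, cut at about 20% in these data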
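Test system – HEK293 Y1/CNG channel cell line · Also added – NPY agonist 25 nM, then isoproterenol 1 µM plus Ro 20-1724 25 µM · Compound dosing – one concentration, 3.6 µM, in 0.4% DMSO · Schedule – compound incubation 1 h at room temperature, readout 45 min post-stimulation · Technique – fluorescence, membrane potential probe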
S1P4 ag: S1P4 receptor agonists, primary screen, cell-based. Sphingosine 1-phosphate receptor 4 (Homo sapiens), O95977. S1P4-expressing cell line, agonist reporter assay. activation, % at 4.98 µM. 220,000 compounds, 0.35% hits. AID 1509, 2009; in the data active means activation above about 11%
NPY-Y1 antag ct: NPY-Y1 receptor antagonists, selectivity check, counter-screen for NPY-Y2 antagonist project, cell-based | shares compounds with NPY Y2 blocker | cell-based NPY-Y1 antagonism counterscreen | inhibition, % at 3.6 µM | 710 compounds, 19% hits; in the data active means inhibition above about 20%;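 further: cells challenged with NPY then isoproterenol with cAMP sensed through a CNG channel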
NPY-Y2 ant conf: NPY-Y2 receptor antagonists, retest of hits, confirmation, HEK293-CNG cells, membrane potential fluorescence, triplicate; shares compounds with NPY Y2 blocker; HEK293 NPY-Y2 CNG channel; inhibition, % at 2.8 µM; 710 compounds, 32% hits; AID 1257, 2008;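 active means mean inhibition of triplicate wells above the hit cutoff set in the primary screen, cut at about 17% in these data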
Hits are given with their value; . = inactive; / = no result shown. Sampled rows, rich in hits. Any-hit rate of the full collection: about 2.4%.

SMILES	NPY-Y1 PAM-ag	S1P4 antagonist	NPY2 pot ag	NPY Y2 blocker	NPY Y1 blocker	S1P4 ag	NPY-Y1 antag ct	NPY-Y2 ant conf
O=C(N/N=C/c1ccco1)c1ccccc1OCc1ccc(Br)cc1	.	.	.	33	.	.	.	20
CCN(c1ccccc1)c1nc2nonc2nc1NCCO	.	.	.	/	/	.	/	/
CCn1c(=N)n(CC(=O)C23CC4CC(CC(C4)C2)C3)c2ccccc21	.	.	.	27	.	.	21	32
CCC(C)(C(=O)NC1CCCC1)N(C(=O)CC1NC(=O)NC1=O)c1c(C)n(C)n(-c2ccccc2)c1=O (configuration not stated)	.	.	.	/	.	.	/	/
CCOC(=O)c1cc2c(=O)n3ccccc3nc2n(CCCOC)c1=NC(C)=O	.	.	.	21	.	.	.	.
O=C(NC1CCCCC1)C(c1ccc2ncccc2c1)N(Cc1ccc(F)cc1)C(=O)c1cccs1 (configuration not stated)	.	.	.	31	.	.	.	.
O=c1c2ccccc2cnn1Cc1n[nH]c(=S)n1-c1ccc(Cl)cc1	.	.	.	28	.	.	.	.
CC(C)=CC(=O)OCc1cc([N+](=O)[O-])cc2c1OCOC2	.	.	.	/	.	.	/	/
CCC(=O)Nc1nonc1-c1nc2ccccc2n1Cc1cccc2ccccc12	.	.	.	18	.	.	26	41
Cc1cc(C(=O)CSc2nnc(-c3cccs3)o2)c(C)n1-c1ccccc1	.	.	.	20	.	.	.	.
Cc1cccc(OCCCSc2nc3ccc(C)cc3[nH]2)c1	.	.	.	17	.	.	.	.
N#Cc1cc2ccccc2nc1SCC(=O)Nc1ccccc1N1CCOCC1	.	.	.	17	.	.	.	.
N=C1S/C(=C\c2cn[nH]c2-c2ccc(F)cc2)C(=O)N1c1ccccc1F	.	.	.	.	.	.	/	/
Cc1c(CCC(=O)O)c(=O)oc2c(C)c(OCc3cc4c(cc3Cl)OCO4)ccc12	.	.	.	/	/	.	/	/
Cc1c(C(C)C)c(=O)n(-c2ccc(S(=O)(=O)NC3CCCCC3)cc2)n1C	.	.	.	/	.	.	/	/
CCCn1c2ccccc2c2cc(C(=O)O)ccc21	.	.	.	19	.	.	.	.
COC(=O)c1ccc(C(C(=O)NC2CCCCC2)N(Cc2ccc(F)cc2)C(=O)Cc2cccs2)cc1 (configuration not stated)	.	.	.	19	.	.	.	.
CCC(C)N(C(=O)Cn1nnc2ccccc21)C(C(=O)Nc1ccc(F)cc1)c1cccc(OC)c1 (configuration not stated)	.	.	.	18	.	.	.	.
CC(C)c1ccc(/C=C/C(=O)NC(=S)Nc2ccc(CN3CCOCC3)cc2)cc1	.	.	.	21	.	.	25	72
Clc1ccc(OCc2cc(-c3ccccc3)no2)cc1Cl	.	.	.	23	.	.	39	39
COc1ccc(CCNC(=S)NCCc2ccc(OC)c(OC)c2)cc1OC	.	.	.	/	/	.	/	/
Cc1c(NC(=O)/C(C#N)=C/c2ccc(-c3ccc(Cl)c(Cl)c3)o2)c(=O)n(-c2ccccc2)n1C	.	.	.	.	.	.	/	/
O=C(C(Sc1ccccc1)c1ccccc1)N1CCN(c2ccccc2)CC1 (configuration not stated)	.	.	.	19	.	.	.	.
Cc1ccc(OCc2nc(C#N)c(NCc3ccc4c(c3)OCO4)o2)cc1	.	.	.	22	.	.	.	.
Cc1ccc(CNC(=O)c2cn(C3CCCCC3)c(=O)c3c2c2ccccc2n3C)o1	.	.	.	20	.	.	.	.
SMILES	NPY-Y1 PAM-ag	S1P4 antagonist	NPY2 pot ag	NPY Y2 blocker	NPY Y1 blocker	S1P4 ag	NPY-Y1 antag ct	NPY-Y2 ant conf
CCOC(=O)c1sc(NC(=O)CC)nc1C	.	.	.	/	.	.	/	/
CCCCOC(=O)Nc1nc(C)c(C(=O)OCC)s1	.	.	.	18	.	.	.	.
Cc1cc([N+](=O)[O-])cc(C)c1OCC(=O)N/N=C/c1ccc(OC(=O)c2ccccc2)cc1	.	.	.	20	.	.	.	.
CCC(C)n1c(SCC(=O)NCc2ccco2)nnc1-c1cccc(S(=O)(=O)N2CCOCC2)c1 (configuration not stated)	.	.	.	.	.	.	/	/
O=[N+]([O-])c1cc(C(F)(F)F)cc([N+](=O)[O-])c1N1CCCNCC1	.	.	.	/	.	.	/	/
O=C(Nc1ccc(S(=O)(=O)NC2CCCC2)cc1)c1cnccn1	.	.	.	23	.	.	.	.
NC(=O)C(c1ccccc1)C1CCCC1 (configuration not stated)	.	.	.	.	.	.	/	/
COc1ccc(CNC(=O)C/C(C)=N/NC(=O)COc2cccc(C)c2)cc1	.	.	.	/	.	.	/	/
Cc1ccc(S(=O)(=O)N2CCN(CC(=O)N/N=C/C=C/c3ccccc3)CC2)cc1	.	.	.	.	.	.	/	/
N/C(=N\OC(=O)c1ccccc1Cl)c1ccncc1	.	.	.	/	.	.	/	/
CCc1n[nH]c(=S)n1/N=C/c1cc(Br)c(OC)cc1OC	.	.	.	21	.	.	.	18
Cc1ccc(C)c(OCc2n[nH]c(=S)o2)c1	.	.	.	/	/	.	/	/
CCOC(=O)c1c(NC(=O)C(C)Sc2cccc[n+]2[O-])sc2c1CCN(Cc1ccccc1)C2 (configuration not stated)	.	.	.	.	.	.	/	/
COc1ccc(NC(=O)O/N=C/c2ccncc2)cc1	.	.	.	/	.	.	/	/
COc1cc(NS(=O)(=O)c2ccc(C)cc2)c2ncccc2c1	.	.	.	.	.	.	/	/
Cc1cccc(CSCCNC(=O)COc2ccc(Cl)cc2)c1	.	.	.	22	.	.	.	17
COc1cc2c(cc1OC)-c1cc(N3CCc4ccccc43)nc(=O)n1CC2	.	.	.	/	/	.	/	/
CCOCCCn1c(=N)c(C(=O)NCc2ccc3c(c2)OCO3)cc2c(=O)n3ccccc3nc21	.	.	.	23	.	.	.	.
Cc1ccccc1N1C(=O)c2ccccc2N2C(=O)c3ccccc3C12 (configuration not stated)	.	.	.	23	.	.	.	.
Cc1ccc(S(=O)(=O)/N=C(/Nc2ccc3[nH]c(=O)[nH]c3c2)c2ccc(F)cc2)cc1	.	.	.	/	.	.	/	/
